Tests used:
[1] = Metal chelating activity assessed as compound-Fe2+ complex formation after 10 mins by UV-Vis spectrophotometer; type: physicochemical
In short: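 Fe2+ chelation by modified Minotti–Aust method. Compounds 5–100 μM with Fe2+ 120 μM (final), 37°C 10 min, then 1,10-phenanthroline (0.25% w/v) added and A510 read. Methanol serves as control, BHT as reference chelator. % chelation = (A control − A sample)/A control × 100; EC50 derived. Mean ± SEM, n=3 in duplicate.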

[2] = Antioxidant activity assessed as inhibition of Fe2+-induced thiobarbituric acid reactive substance formation in phospholipids extracted from egg yolk by measuring malondialdehyde levels per mg of triglycerides at 100 uM after 1 hr by UV-Vis spectrophotometric method (reference value: 8.17 +/- 0.32 nmol); type: functional
In short: (§1)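 Egg-yolk phospholipids (isopropanol/water extract, pellet resuspended; 1 mg/mL triglycerides) incubated with or without fresh FeSO4 100 μM plus compound in 0.05 M potassium phosphate pH 7.5, 37°C 1 h. Acetic acid (pH 3.4) and 0.6% TBA added, 97°C 1 h, n-butanol extraction, A532 against MDA standard. Reported as nmol MDA/mg triglycerides. Mean ± SEM, n=3 in duplicate.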

[3] = Antioxidant activity assessed as inhibition of Fe2+-induced thiobarbituric acid reactive substance formation in phospholipids extracted from egg yolk after 1 hr by UV-Vis spectrophotometric method; type: functional; in short: as §1
Acetylcholinesterase = Acetylcholinesterase (Electrophorus electricus, UniProt O42275); test: Inhibition of electric eel AChE using acetylthiocholine iodide as substrate preincubated for 15 mins followed by substrate addition measured every 15 secs for 5 to 10 mins by Ellman's method
Sequence of Acetylcholinesterase (O42275 whole entry): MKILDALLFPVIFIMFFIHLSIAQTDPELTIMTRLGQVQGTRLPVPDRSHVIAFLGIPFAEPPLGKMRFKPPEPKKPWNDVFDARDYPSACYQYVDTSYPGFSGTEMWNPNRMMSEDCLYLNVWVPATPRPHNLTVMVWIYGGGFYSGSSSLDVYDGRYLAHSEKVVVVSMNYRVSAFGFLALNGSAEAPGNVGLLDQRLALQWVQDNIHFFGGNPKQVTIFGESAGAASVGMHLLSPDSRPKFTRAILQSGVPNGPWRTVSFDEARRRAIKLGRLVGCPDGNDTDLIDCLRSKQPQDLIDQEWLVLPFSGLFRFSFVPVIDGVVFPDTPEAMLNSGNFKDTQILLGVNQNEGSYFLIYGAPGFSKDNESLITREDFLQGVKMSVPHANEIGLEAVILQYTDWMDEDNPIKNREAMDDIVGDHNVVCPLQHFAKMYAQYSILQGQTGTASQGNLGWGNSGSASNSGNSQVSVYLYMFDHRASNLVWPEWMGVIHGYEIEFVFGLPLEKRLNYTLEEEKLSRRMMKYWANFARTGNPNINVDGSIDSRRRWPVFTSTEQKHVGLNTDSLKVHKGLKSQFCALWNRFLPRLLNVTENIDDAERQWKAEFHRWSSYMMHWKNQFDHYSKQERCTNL

Row | SMILES | EC50 [1] [µM] | MDA level [2] [nmol] | Activity [3] | IC50 (Acetylcholinesterase) [µM]
1 | CCOC(=O)C1=C(C[Se]C(=O)c2ccc(C)cc2)NC(=O)NC1c1ccc(C)cc1 (stereo not given) | 21.2 | 0.87 | Dose-dependent effect | –
2 | Cc1cc(C(C)(C)C)c(O)c(C(C)(C)C)c1 [BUTYLATED HYDROXYTOLUENE] | 23.3 | – | – | –
3 | CCOC(=O)C1=C(C[Se]C(=O)c2ccc(C)cc2)NC(=O)NC1c1ccc(OC)cc1 (stereo not given) | 22.4 | 0.77 | Dose-dependent effect | –
4 | c1ccc([Se][Se]c2ccccc2)cc1 | – | 2.41 | – | –
5 | CCOC(=O)C1=C(C[Se]C(=O)c2ccc(C)cc2)N(C)C(=O)NC1c1cccc([N+](=O)[O-])c1 (stereo not given) | 32.8 | 2.29 | – | –
6 | CCOC(=O)C1=C(C[Se]C(C)=O)NC(=O)NC1c1ccccc1 (stereo not given) | 41.2 | 5.1 | – | 14.2
7 | CCOC(=O)C1=C(C[Se]C(=O)c2ccc(C)cc2)NC(=O)NC1c1cccc([N+](=O)[O-])c1 (stereo not given) | 24.5 | 1.51 | – | –
8 | CCOC(=O)C1=C(C[Se]C(=O)c2ccc(C)cc2)NC(=O)NC1c1ccccc1 (stereo not given) | 10.5 | 0.46 | Dose-dependent effect | 7.21
9 | Cc1ccc(C(=O)[Se]Cc2ccccc2)cc1 | 22.4 | 1.23 | – | 12.9
10 | CCOC(=O)C1=C(C)NC(=O)NC1c1ccccc1 (stereo not given) | 15.8 | 3.03 | – | 9.23
11 | O=c1c2ccccc2[se]n1-c1ccccc1 | – | 3.22 | – | –
12 | CCOC(=O)C1=C(C[Se]C(=O)c2ccc(C)cc2)NC(=O)NC1c1ccc(O)c(OC)c1 (stereo not given) | 8.1 | 0.68 | Dose-dependent effect | 13.6
13 | CCOC(=O)C1=C(C[Se]C(=O)c2ccc(C)cc2)NC(=O)NC1c1cccc2ccccc12 (stereo not given) | 35.5 | 1.96 | – | –
14 | CCOC(=O)C1=C(C[Se]C(=O)c2ccc(C)cc2)NC(=O)NC1c1ccc(N(C)C)cc1 (stereo not given) | 29.6 | 3.96 | – | –
15 | CCOC(=O)C1=C(C[Se]C(=O)c2cccc(C(=O)[Se]CC3=C(C(=O)OCC)C(c4ccccc4)NC(=O)N3)c2)NC(=O)NC1c1ccccc1 (stereo not given) | 29.9 | 3.99 | – | 10.6
16 | CCOC(=O)C1=C(CSC(=O)c2ccc(C)cc2)NC(=O)NC1c1ccccc1 (stereo not given) | 20.2 | 3.14 | – | 11.7

From ChEMBL document CHEMBL3860085, “Synthesis and evaluation of dihydropyrimidinone-derived selenoesters as multi-targeted directed compounds against Alzheimer's disease” (Bioorg Med Chem, 2016)
